A short description of experiment [1]: Her2 expression decrease, cell viability multiplex – SKBR3 breast tumor cells, AlphaScreen, ATP viability, primary screen (AID 461;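 active = Her2 level under about 52% in both replicate screens, with viability over 70% of control, limit read from the data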;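 as to Her2 level: lower value means less Her2 protein in the cells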;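 as to viability: percent of carrier control wells set as 100% viability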). The settings on record: SKBR3 Her2 protein level, 18-24 h, measured here: SKBR3 viability, ATP luminescence, at 10 µM. (In general: In Alpha technology, singlet oxygen from a donor bead excites a nearby acceptor bead.)
For experiment [2], the target named is Receptor tyrosine-protein kinase erbB-2 (Homo sapiens) (UniProt P04626). Described as above. The settings on record: 18-24 h, at 10 µM, stronger effect = lower value.
Chain of Receptor tyrosine-protein kinase erbB-2 (Homo sapiens) (P04626 whole entry, looked up): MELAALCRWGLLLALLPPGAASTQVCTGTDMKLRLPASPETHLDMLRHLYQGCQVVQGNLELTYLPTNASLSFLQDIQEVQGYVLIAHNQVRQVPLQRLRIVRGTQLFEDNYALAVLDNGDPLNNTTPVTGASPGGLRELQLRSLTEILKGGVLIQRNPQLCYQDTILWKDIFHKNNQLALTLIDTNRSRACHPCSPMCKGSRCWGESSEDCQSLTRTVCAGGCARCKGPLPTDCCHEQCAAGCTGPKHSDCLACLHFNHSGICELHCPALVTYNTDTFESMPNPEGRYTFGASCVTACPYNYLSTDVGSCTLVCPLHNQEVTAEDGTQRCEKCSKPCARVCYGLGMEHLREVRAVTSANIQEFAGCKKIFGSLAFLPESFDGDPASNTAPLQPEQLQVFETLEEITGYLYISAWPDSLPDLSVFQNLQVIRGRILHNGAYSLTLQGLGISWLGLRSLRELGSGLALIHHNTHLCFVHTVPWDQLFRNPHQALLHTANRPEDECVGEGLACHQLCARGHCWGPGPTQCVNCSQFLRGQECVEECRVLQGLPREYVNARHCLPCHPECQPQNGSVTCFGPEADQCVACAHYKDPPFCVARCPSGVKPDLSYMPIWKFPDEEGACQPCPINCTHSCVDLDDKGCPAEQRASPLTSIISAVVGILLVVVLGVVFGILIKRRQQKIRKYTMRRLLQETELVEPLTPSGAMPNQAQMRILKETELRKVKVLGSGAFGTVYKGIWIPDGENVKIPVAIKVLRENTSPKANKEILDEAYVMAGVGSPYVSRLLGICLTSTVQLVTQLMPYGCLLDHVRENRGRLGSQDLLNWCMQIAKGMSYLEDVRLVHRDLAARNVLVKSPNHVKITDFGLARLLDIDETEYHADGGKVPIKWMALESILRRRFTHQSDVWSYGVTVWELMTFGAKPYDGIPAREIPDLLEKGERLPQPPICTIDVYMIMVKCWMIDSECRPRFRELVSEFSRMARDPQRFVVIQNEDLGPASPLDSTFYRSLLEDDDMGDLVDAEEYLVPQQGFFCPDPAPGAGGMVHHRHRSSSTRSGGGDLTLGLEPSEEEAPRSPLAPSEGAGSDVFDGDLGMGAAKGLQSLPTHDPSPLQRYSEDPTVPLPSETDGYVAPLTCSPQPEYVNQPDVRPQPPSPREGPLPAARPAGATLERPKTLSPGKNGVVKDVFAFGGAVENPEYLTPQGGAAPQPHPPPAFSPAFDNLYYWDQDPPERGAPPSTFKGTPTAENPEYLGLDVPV
The nature of experiment [3]: reduced viability of SK-BR-3 breast cancer cells – cell-based, 24 h, human, pilot screen (AID 572).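 Also: compound exposure lasted between 18 and 24 h rather than exactly 24 h; 100% = carrier-treated control wells.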 The note with it: SK-BR-3 viability, CellTiter-Glo luminescence, at 10 µM, stronger effect = lower value.
Experiment [4] can be described thus: HUVEC growth inhibition – cell-based, human, primary screen (AID 575;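 active = viability at or below 30% in both replicate assays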;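 also: 100% = median of untreated cell wells with 0.1% DMSO on each plate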). The note with it: HUVEC proliferation, CellTiter-Glo luminescence, 72 h; at 10 µM; stronger effect = lower value. The method, boiled down: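 Assay system: Primary human umbilical vein endothelial cells | Quantity: 1250 cells per well | Medium: Supplemented EBM, 2% fetal bovine serum | Detection: CellTiter-Glo luminescence measuring cellular ATP | Read-out: % viability vs DMSO wells | Plate: Collagen-coated 384-well format | Times: 72 h exposure, 37 °C, 5% CO2, 30 min RT equilibration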
Background: In ATP-based viability assays light output follows the ATP content of the culture.

Experiment [5] can be described thus: H69AR cell proliferation blockers – human, duplicate replicates, primary screen (AID 580;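 active = viability at or under a set limit in both replicates, limit being median viability minus 3 SD, cut at about 48% in these data, passing the limit was not always enough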;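 also: 100% = mean luminescence of untreated wells and 0% = no signal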). The settings on record: H69AR lung tumor cells viability, ATP luminescence, 72 h; at 10 µM; stronger effect = lower value.
A short description of experiment [6]: MRP1 drug-resistance reversers in H69AR cells – cell-based, doxorubicin co-treatment, pilot screen (AID 601;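 active = viability loss from added drug above about 55%, and viability with drug at most 40%, in both replicates, limit read from the data, passing the limit was not always enough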). The note with it: CellTiter-Glo, 72 h, at 10 µM; for differential viability (reversal): stronger effect = higher value.
The nature of experiment [7]: yeast transport mutant growth inhibition pilot in 384-well plates, post-Golgi transport modulator project (AID 636; in the data active = inhibition above about 31%). The note with it: absorbance 615 nm, about 18 h, stronger effect = higher value.
The nature of experiment [8]: growth suppression of yeast trafficking mutant, preliminary HTS, modulators of trafficking downstream of Golgi apparatus project, 1536-format plate, OD 615 nm (AID 637; in the data active = inhibition above about 30%). The settings on record: yeast transport mutant growth, absorbance 615 nm, 18 h; stronger effect = higher value.
Setting [9] is: H69AR cells + 2 uM doxorubicin, measured here: viability with 2 uM doxorubicin, stronger effect = lower value.
[10] abbreviates: H69AR cells, compound alone cytotoxicity.

The source made the active and inactive calls.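 The calls were made as follows, unless noted: active = viability at or below 10% of carrier control in both of two separate runs; inconclusive = viability at or below 10% in only one of the two runs; inactive = the rest.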

As a reminder, the viability is a read-out of living cells in per cent, often relative to untreated cells. The term inhibition denotes the change of the read-out against control, counted positive when it falls.

Take `Cc1cc(NC(=O)c2cnn3cccnc23)no1`: the viability in experiment [1] is 101%; in experiment [3], 101% (inactive); in experiment [4], 97% (inactive); in experiment [5], 97.8% (inactive); in experiment [6] (setting [9]), 93.5%; in experiment [6] (setting [10]), 97.8%. Besides, in experiment [2], the Her2 level is 108% (inactive). Besides, the differential viability (reversal) in experiment [6] (H69AR cells + 2 uM doxorubicin) was 4.21% (inactive). For the same compound, the inhibition in experiment [7] was -0.92% (inactive); in experiment [8], -5.65% (inactive).

Consider `CCOC(=O)C1=C(NC#N)OC(C)=C(C)C1c1ccc(O)cc1` (stereo not given), for which the viability in experiment [1] is 92.5%; in experiment [3], 92.5% (inactive); in experiment [4], 95.1% (inactive); in experiment [5], 90.3% (inactive); in experiment [6] (setting [9]), 86.4%; in experiment [6] (setting [10]) it was 90.3%. In addition, the Her2 level in experiment [2] is 79% (inactive). Further, the differential viability (reversal) in experiment [6] (H69AR cells + 2 uM doxorubicin) was 3.92% (inactive). In addition, the inhibition in experiment [7] is 0.27% (inactive); in experiment [8], 0.65% (inactive).

On to `Cc1cc(-c2nc3ncccc3o2)ccc1N`, for which the viability was 99% in experiment [1]; 99% (inactive) in experiment [3]; 92.6% (inactive) in experiment [4]; 90.4% (inactive) in experiment [5]; 84% in experiment [6] (setting [9]); 90.4% in experiment [6] (setting [10]). The Her2 level in experiment [2] is 76.5% (inactive). Moreover, the differential viability (reversal) in experiment [6] (H69AR cells + 2 uM doxorubicin) is 6.33% (inactive). Moreover, the results for the inhibition in experiment [7] and in experiment [8] were -2.37% (inactive) and 11% (inactive), respectively.

Turning to `CCOC(=O)c1cccc(NC(=O)CS(=O)(=O)Cc2nc(-c3cccc(OC)c3)oc2C)c1`, the viability in experiment [1] was 99.5%; in experiment [3], 99.5% (inactive); in experiment [4] it was 95.2% (inactive); in experiment [5], 85.3% (inactive); in experiment [6] (setting [9]), 92.8%; in experiment [6] (setting [10]) it was 85.3%. For the same compound, the Her2 level in experiment [2] is 79% (inactive). Moreover, the differential viability (reversal) in experiment [6] (H69AR cells + 2 uM doxorubicin) is -7.47% (inactive). Moreover, the inhibition in experiment [7] was -7.87% (inactive); in experiment [8], -6.61% (inactive).

Regarding `O=S(=O)(c1ccc2nc(Cc3cccc(C(F)(F)F)c3)[nH]c2c1)N1CCOCC1`, the viability in experiment [1] was 104%; in experiment [3], 104% (inactive); in experiment [4], 67.9% (inactive); in experiment [5], 82.9% (inactive); in experiment [6] (setting [9]), 79.4%; in experiment [6] (setting [10]), 82.9%. The Her2 level in experiment [2] is 91% (inactive). Moreover, the differential viability (reversal) in experiment [6] (H69AR cells + 2 uM doxorubicin) was 3.53% (inactive). In addition, the figures for the inhibition in experiment [7] and in experiment [8] were -1.69% (inactive) and -0.16% (inactive), respectively.

As to `COc1cc(NC(=O)Cc2cccs2)ccc1-n1cnnn1`, the viability is 97% in experiment [1]; 97% (inactive) in experiment [3]; 97% (inactive) in experiment [4]; 102% (inactive) in experiment [5]; 94.4% in experiment [6] (setting [9]); 102% in experiment [6] (setting [10]). The Her2 level in experiment [2] was 95.5% (inactive). The differential viability (reversal) in experiment [6] (H69AR cells + 2 uM doxorubicin) was 7.88% (inactive). Further, the inhibition was -6.13% (inactive) in experiment [7] and 1.29% (inactive) in experiment [8].

Consider `N#CC1=C(N)N(c2ccccc2)C2=C(C(=O)CCC2)C1c1cccs1` (stereo not given), for which the viability is 96.5% in experiment [1]; 96.5% (inactive) in experiment [3]; 80.8% (inactive) in experiment [4]; 70.3% (inactive) in experiment [5]; 23.5% in experiment [6] (setting [9]); 70.3% in experiment [6] (setting [10]). For the same compound, the Her2 level in experiment [2] is 97.5% (inactive). For the same compound, the differential viability (reversal) in experiment [6] (H69AR cells + 2 uM doxorubicin) was 46.8% (inactive). Besides, the inhibition in experiment [7] was -5.95% (inactive); in experiment [8], 0.83% (inactive).

`O=C(C1CCCO1)N1CCN(Cc2nc3ccccc3c(=O)[nH]2)CC1` (stereo not given): the viability in experiment [1] is 91.5%; in experiment [3] it was 91.5% (inactive); in experiment [4], 96.3% (inactive); in experiment [5], 94.9% (inactive); in experiment [6] (setting [9]), 105%; in experiment [6] (setting [10]), 94.9%. For the same compound, the Her2 level in experiment [2] was 92% (inactive). Besides, the differential viability (reversal) in experiment [6] (H69AR cells + 2 uM doxorubicin) is -10% (inactive). The inhibition in experiment [7] is -7.16% (inactive); in experiment [8], 0.16% (inactive).

In the case of `CC1(C)Cc2cccc(OCC(=O)O)c2O1`, the viability was 107% in experiment [1]; 107% (inactive) in experiment [3]; 94.5% (inactive) in experiment [4]; 95.4% (inactive) in experiment [5]; 87.8% in experiment [6] (setting [9]); 95.4% in experiment [6] (setting [10]). Further, the Her2 level in experiment [2] is 90% (inactive). The differential viability (reversal) in experiment [6] (H69AR cells + 2 uM doxorubicin) is 7.61% (inactive). The inhibition is -4.53% (inactive) in experiment [7] and -3.97% (inactive) in experiment [8].

For `CCn1cc(C(=O)O)c(=O)c2cc(F)c(N3CCN(C(=O)Nc4ccccc4)CC3)cc21`, the viability in experiment [1] is 108%; in experiment [3] it was 108% (inactive); in experiment [4], 111% (inactive); in experiment [5], 79.5% (inactive); in experiment [6] (setting [9]) it was 81.1%; in experiment [6] (setting [10]), 79.5%. Moreover, the Her2 level in experiment [2] was 92% (inactive). In experiment [6] (H69AR cells + 2 uM doxorubicin), the differential viability (reversal) was -1.55% (inactive). Moreover, the inhibition in experiment [7] is -3.87% (inactive); in experiment [8] it was 0% (inactive).

`CN(C)c1ccc(CNC2CC(C)(C)NC(C)(C)C2)cc1`: the viability is 91% in experiment [1]; 91% (inactive) in experiment [3]; 94.2% (inactive) in experiment [4]; 98.9% (inactive) in experiment [5]; 91.3% in experiment [6] (setting [9]); 98.9% in experiment [6] (setting [10]). The Her2 level in experiment [2] was 112% (inactive). For the same compound, in experiment [6] (H69AR cells + 2 uM doxorubicin), the differential viability (reversal) was 7.67% (inactive). The inhibition in experiment [7] is -7.5% (inactive); in experiment [8], -6.07% (inactive).

For `CC1(C)CC(=O)c2cc(OCC(=O)NCCCN3CCN(c4ccccc4F)CC3)ccc2O1`, the viability in experiment [1] is 81%; in experiment [3] it was 81% (inactive); in experiment [4], 59.3% (inactive); in experiment [5], 80% (inactive); in experiment [6] (setting [9]), 86%; in experiment [6] (setting [10]), 80%. For the same compound, the Her2 level in experiment [2] was 85.5% (inactive). For the same compound, the differential viability (reversal) in experiment [6] (H69AR cells + 2 uM doxorubicin) is -5.98% (inactive). Further, the inhibition in experiment [7] was -4.61% (inactive); in experiment [8], -3.45% (inactive).

For `Cc1cc(C(=O)CSCc2nnc3n(CCC(C)C)c(=O)c4ccccc4n23)c(C)n1C`, the viability in experiment [1] is 99.5%; in experiment [3], 99.5% (inactive); in experiment [4], 84.2% (inactive); in experiment [5] it was 67.3% (inactive); in experiment [6] (setting [9]), 66.8%; in experiment [6] (setting [10]) it was 67.3%. Moreover, the Her2 level in experiment [2] was 84% (inactive). The differential viability (reversal) in experiment [6] (H69AR cells + 2 uM doxorubicin) was 0.59% (inactive). For the same compound, the figures for the inhibition in experiment [7] and in experiment [8] were -1.84% (inactive) and -0.73% (inactive), respectively.

On to `Cc1nn(-c2ccccc2)c2sc(C(=O)N3CCOCC3)cc12`, for which the viability was 88.5% in experiment [1]; 88.5% (inactive) in experiment [3]; 71.9% (inactive) in experiment [4]; 87.3% (inactive) in experiment [5]; 89.6% in experiment [6] (setting [9]); 87.3% in experiment [6] (setting [10]). Also, in experiment [2], the Her2 level is 84.5% (inactive). Besides, the differential viability (reversal) in experiment [6] (H69AR cells + 2 uM doxorubicin) is -2.3% (inactive). The inhibition in experiment [7] is -6% (inactive); in experiment [8], -0.48% (inactive).

In the case of `COc1ccccc1-n1c(C)nnc1SCC(N)=O`, the viability in experiment [1] was 127%; in experiment [3] it was 127% (inactive); in experiment [4], 101% (inactive); in experiment [5], 91.6% (inactive); in experiment [6] (setting [9]) it was 77.7%; in experiment [6] (setting [10]), 91.6%. Further, the Her2 level in experiment [2] was 113% (inactive). Besides, the differential viability (reversal) in experiment [6] (H69AR cells + 2 uM doxorubicin) is 13.9% (inactive). In addition, the values for the inhibition in experiment [7] and in experiment [8] were -5.33% (inactive) and -0.65% (inactive), respectively.

For `CCCCOc1ccc(CSc2n[nH]c(C)n2)cc1`, the viability in experiment [1] is 83.5%; in experiment [3], 83.5% (inactive); in experiment [4], 103% (inactive); in experiment [5], 100% (inactive); in experiment [6] (setting [9]) it was 89.7%; in experiment [6] (setting [10]), 100%. Also, the Her2 level in experiment [2] was 99.5% (inactive). The differential viability (reversal) in experiment [6] (H69AR cells + 2 uM doxorubicin) was 10.7% (inactive). In addition, the inhibition is -1.22% (inactive) in experiment [7] and -0.49% (inactive) in experiment [8].

The record behind these values is PubChem BioAssay.
